The source of these data is ChEMBL document CHEMBL4052589, “Discovery of Imidazo[1,2-a]pyridine Ethers and Squaramides as Selective and Potent Inhibitors of Mycobacterial Adenosine Triphosphate (ATP) Synthesis” (J Med Chem, 2017).

Each structure is given as a SMILES string.

Holding throughout (format): functional
Assay [1] has as its system Mycobacterium tuberculosis. The assay is described as follows: Antimycobacterial activity against Mycobacterium tuberculosis H37Rv harboring ATP synthase subunit-a K179N mutant supplemented with 4 fold MIC of 3-(4-Morpholinophenyl)-4-((pyridin-2-ylmethyl)amino)cyclobut-3-ene-1,2-dione. An outline of the steps:
(§1)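 Spontaneous resistant mutants were selected by plating M. tuberculosis on 7H10 agar containing the squaramide at 4- or 8-fold its MIC. MIC was then determined for the mutants, with MIC taken as the concentration giving 80% growth inhibition.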

For assay [2], the system named is Mycobacterium tuberculosis. The assay is described as follows: Antimycobacterial activity against Mycobacterium tuberculosis H37Rv harboring ATP synthase subunit-c D28N mutant supplemented with 4 fold MIC of 3-(4-Morpholinophenyl)-4-((pyridin-2-ylmethyl)amino)cyclobut-3-ene-1,2-dione. The method in brief: as §1
Assay [3] relates to Mycobacterium tuberculosis. The assay is described as follows: Antimycobacterial activity against Mycobacterium tuberculosis H37Rv harboring ATP synthase subunit-c D28N mutant supplemented with 8 fold MIC of 3-(4-Morpholinophenyl)-4-((pyridin-2-ylmethyl)amino)cyclobut-3-ene-1,2-dione. An outline of the steps:
as §1

Assay [4] relates to Mycobacterium tuberculosis. Nature of the assay: Antimycobacterial activity against Mycobacterium tuberculosis H37Rv harboring ATP synthase subunit a K179N mutant supplemented with 8 fold MIC of 3-(4-Morpholinophenyl)-4-((pyridin-2-ylmethyl)amino)cyclobut-3-ene-1,2-dione. The method in brief: as §1
Assay [5] concerns Mycobacterium tuberculosis. Nature of the assay: Selectivity ratio of MIC for Mycobacterium tuberculosis H37Rv harboring ATP synthase subunit-a K179N mutant supplemented with 4 fold MIC of 3-(4-Morpholinophenyl)-4-((pyridin-2-ylmethyl)amino)cyclobut-3-ene-1,2-dione to MIC for Mycobacterium tuberculosis H37Rv.
Assay [6] relates to Mycobacterium tuberculosis. Nature of the assay: Selectivity ratio of MIC for Mycobacterium tuberculosis H37Rv harboring ATP synthase subunit-c D28N mutant supplemented with 4 fold MIC of 3-(4-Morpholinophenyl)-4-((pyridin-2-ylmethyl)amino)cyclobut-3-ene-1,2-dione to MIC for Mycobacterium tuberculosis H37Rv.
For assay [7], the system named is Mycobacterium tuberculosis. Nature of the assay: Selectivity ratio of MIC for Mycobacterium tuberculosis H37Rv harboring ATP synthase subunit-c D28N mutant supplemented with 8 fold MIC of 3-(4-Morpholinophenyl)-4-((pyridin-2-ylmethyl)amino)cyclobut-3-ene-1,2-dione to MIC for Mycobacterium tuberculosis H37Rv.
Assay [8] deals with Mycobacterium tuberculosis. Nature of the assay: Selectivity ratio of MIC for Mycobacterium tuberculosis H37Rv harboring ATP synthase subunit a K179N mutant supplemented with 8 fold MIC of 3-(4-Morpholinophenyl)-4-((pyridin-2-ylmethyl)amino)cyclobut-3-ene-1,2-dione to MIC for Mycobacterium tuberculosis H37Rv.

Regarding `O=c1c(NCc2ccccn2)c(-c2ccc(N3CCOCC3)cc2)c1=O`, the “MIC=>80” value is >100 µM in assay [1], >100 µM in assay [2], 100 µM in assay [3] and >100 µM in assay [4]. Moreover, the Selectivity ratio in assay [5], in assay [6], in assay [7] and in assay [8] was >8 each time.

Turning to `CO[C@H]1/C=C/O[C@@]2(C)Oc3c(C)c(O)c4c(O)c(c(/C=N/N5CCN(C)CC5)c(O)c4c3C2=O)NC(=O)/C(C)=C\C=C\[C@H](C)[C@H](O)[C@@H](C)[C@@H](O)[C@@H](C)[C@H](OC(C)=O)[C@@H]1C` [RIFAMPIN], the “MIC=>80” value in assay [1] is 0.008 µM; in assay [2], 0.008 µM; in assay [3], 0.016 µM; in assay [4], 0.004 to 0.008 µM. For the same molecule, the Selectivity ratio result in assay [5], in assay [6], in assay [7] and in assay [8] was “<=4” throughout.

For `O=c1c(NCc2ccccn2)c(-c2ccc(C(F)(F)F)cc2)c1=O`, the “MIC=>80” value is >100 µM in assay [1], >100 µM in assay [2], 100 µM in assay [3] and “>=100 uM” in assay [4]. In addition, the Selectivity ratio in assay [5], in assay [6], in assay [7] and in assay [8] was >8 in each case.

For the molecule `NNC(=O)c1ccncc1` [ISONIAZID], the “MIC=>80” value was 0.03 µM in assay [1], 0.02 µM in assay [2], 0.03 µM in assay [3] and 0.02 to 0.03 µM in assay [4]. Besides, the Selectivity ratio result in assay [5], in assay [6], in assay [7] and in assay [8] was “<=4” in each case.

As for `O=c1c(NCc2cnccn2)c(-c2ccc(N3CCOCC3)cc2)c1=O`, the “MIC=>80” value in assay [1], in assay [2], in assay [3] and in assay [4] was >100 µM each time. Further, the Selectivity ratio in assay [5], in assay [6], in assay [7] and in assay [8] was >8 throughout.
